Laboratory results: ChEMBL document CHEMBL5705901, “Exploiting selective BCL-2 family inhibitors to dissect cell survival dependencies and define improved strategies for cancer therapy” (Sci Transl Med, 2015)

Experiments:
OCI-AML-5 = test: Antiproliferative activity against human OCI-AML5 assessed as reduction in cell viability incubated for 48 hrs by CellTiter-Glo cell vaibility assay; assay type: functional, cell-based; conditions: OCI-AML-5, 48 h
Method in brief: (§1)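 Tumour cell lines (SCLC panel and AML panel) exposed to increasing concentrations for 48 hours, then cell viability measured. Cell-killing EC50 taken from the concentration-response.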

MV4-11 = test: Antiproliferative activity against human MV4-11 assessed as reduction in cell viability incubated for 48 hrs by CellTiter-Glo cell vaibility assay; assay type: functional, cell-based; conditions: MV4-11, 48 h; method in brief: as §1
KG-1 = test: Antiproliferative activity against human KG-1 assessed as reduction in cell viability incubated for 48 hrs by CellTiter-Glo cell vaibility assay; assay type: functional, cell-based; conditions: KG-1, 48 h; method in brief: as §1
EOL1 = test: Antiproliferative activity against human EOL1 assessed as reduction in cell viability incubated for 48 hrs by CellTiter-Glo cell vaibility assay; assay type: functional, cell-based; conditions: EOL1, 48 h; method in brief: as §1
[1] = target: Induced myeloid leukemia cell differentiation protein Mcl-1 (Homo sapiens, UniProt Q07820); test: Binding affinity to MCL-1 (unknown origin) assessed as dissociation constant incubated for 1 hrs by TR-FRET assay
Sequence of Induced myeloid leukemia cell differentiation protein Mcl-1 (Q07820 whole entry): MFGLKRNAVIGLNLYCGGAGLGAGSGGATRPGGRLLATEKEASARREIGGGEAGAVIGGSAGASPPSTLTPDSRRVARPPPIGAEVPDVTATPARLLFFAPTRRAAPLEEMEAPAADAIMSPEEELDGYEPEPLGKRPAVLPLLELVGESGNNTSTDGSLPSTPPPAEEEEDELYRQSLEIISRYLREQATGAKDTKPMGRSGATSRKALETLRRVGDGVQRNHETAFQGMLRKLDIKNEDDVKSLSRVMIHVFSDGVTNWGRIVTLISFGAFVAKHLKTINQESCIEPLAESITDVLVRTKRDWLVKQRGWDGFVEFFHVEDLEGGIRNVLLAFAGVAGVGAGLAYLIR

[2] = Antiproliferative activity against human UKE-1 harboring JAK2 V617F mutant assessed as reduction in cell viability incubated for 48 hrs by CellTiter-Glo cell vaibility assay; assay type: functional, cell-based; conditions: UKE1, 48 h; method in brief: as §1
HEL = test: Antiproliferative activity against human HEL harboring JAK2 V617F mutant assessed as reduction in cell viability incubated for 48 hrs by CellTiter-Glo cell vaibility assay; assay type: functional, cell-based; method in brief: as §1
SIG-M5 = test: Antiproliferative activity against human SIG-M5 assessed as reduction in cell viability incubated for 48 hrs by CellTiter-Glo cell vaibility assay; assay type: functional, cell-based; conditions: SIG-M5, 48 h; method in brief: as §1
OCI-AML-3 = test: Antiproliferative activity against human OCI-AML-3 assessed as reduction in cell viability incubated for 48 hrs by CellTiter-Glo cell vaibility assay; assay type: functional, cell-based; conditions: OCI-AML-3, 48 h; method in brief: as §1
NCI-H889 = test: Antiproliferative activity against human NCI-H889 assessed as reduction in cell viability incubated for 48 hrs by CellTiter-Glo cell vaibility assay; assay type: functional, cell-based; conditions: NCI-H889, 48 h; method in brief: as §1
MOLM-13 = test: Antiproliferative activity against human MOLM-13 assessed as reduction in cell viability incubated for 48 hrs by CellTiter-Glo cell vaibility assay; assay type: functional, cell-based; conditions: MOLM-13, 48 h; method in brief: as §1
MOLT-4 = test: Antiproliferative activity against Bcl-xl dependent human MOLT-4 cells assessed as reduction in cell viability by measuring effect concentration by CellTiter-Glo reagent based assay; assay type: functional
NCI-H1836 = test: Antiproliferative activity against human NCI-H1836 assessed as reduction in cell viability incubated for 48 hrs by CellTiter-Glo cell vaibility assay; assay type: functional, cell-based; conditions: NCI-H1836, 48 h; method in brief: as §1
NCI-H1417 = test: Antiproliferative activity against human NCI-H1417 assessed as reduction in cell viability incubated for 48 hrs by CellTiter-Glo cell vaibility assay; assay type: functional, cell-based; conditions: NCI-H1417, 48 h; method in brief: as §1
[3] = Antiproliferative activity against human NCI-H847 assessed as reduction in cell viability incubated for 48 hrs by CellTiter-Glo cell vaibility assay; assay type: functional, cell-based; conditions: NCI-H847, 48 h; method in brief: as §1
SET-2 = test: Antiproliferative activity against human SET2 harboring JAK2 V617F mutant assessed as reduction in cell viability incubated for 48 hrs by CellTiter-Glo cell vaibility assay; assay type: functional, cell-based; conditions: SET-2, 48 h; method in brief: as §1
NCI-H1048 = test: Antiproliferative activity against human NCI-H1048 assessed as reduction in cell viability incubated for 48 hrs by CellTiter-Glo cell vaibility assay; assay type: functional, cell-based; conditions: NCI-H1048, 48 h; method in brief: as §1
DMS-79 = test: Antiproliferative activity against human DMS 79 assessed as reduction in cell viability incubated for 48 hrs by CellTiter-Glo cell vaibility assay; assay type: functional, cell-based; conditions: DMS-79, 48 h; method in brief: as §1
HL-60 = test: Antiproliferative activity against human HL-60 assessed as reduction in cell viability incubated for 48 hrs by CellTiter-Glo cell vaibility assay; assay type: functional, cell-based; conditions: HL-60, 48 h; method in brief: as §1
THP-1 = test: Antiproliferative activity against human THP-1 assessed as reduction in cell viability incubated for 48 hrs by CellTiter-Glo cell vaibility assay; assay type: functional, cell-based; conditions: THP-1, 48 h; method in brief: as §1
NCI-H211 = test: Antiproliferative activity against human NCI-H211 assessed as reduction in cell viability incubated for 48 hrs by CellTiter-Glo cell vaibility assay; assay type: functional, cell-based; conditions: NCI-H211, 48 h; method in brief: as §1
[4] = Antiproliferative activity against human HNT-34 assessed as reduction in cell viability incubated for 48 hrs by CellTiter-Glo cell vaibility assay; assay type: functional, cell-based; conditions: HNT-34, 48 h; method in brief: as §1
[5] = Inhibition of granulocyte colony formation in human bone marrow cells at 0.1 to 20 uM incubated for 14 to 16 days by light microscopic analysis; assay type: toxicity, cell-based; conditions: bone marrow cell, dose lower 0.1 µM, time lower 14 day, dose upper 20 µM, time upper 16 day
Method in brief: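 Isolated human bone marrow cells cultured in semisolid medium with increasing inhibitor concentrations; granulocyte (neutrophil) colonies counted by light microscopy after 15–16 days; triplicate means with SD; Student's t test versus solvent control.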

NCI-H187 = test: Antiproliferative activity against human NCI-H187 assessed as reduction in cell viability incubated for 48 hrs by CellTiter-Glo cell vaibility assay; assay type: functional, cell-based; conditions: NCI-H187, 48 h; method in brief: as §1
Kasumi 1 = test: Antiproliferative activity against human Kasumi 1 assessed as reduction in cell viability incubated for 48 hrs by CellTiter-Glo cell vaibility assay; assay type: functional, cell-based; conditions: Kasumi 1, 48 h; method in brief: as §1
NCI-H446 = test: Antiproliferative activity against human NCI-H446 assessed as reduction in cell viability incubated for 48 hrs by CellTiter-Glo cell vaibility assay; assay type: functional, cell-based; conditions: NCI-H446, 48 h; method in brief: as §1
GDM-1 = test: Antiproliferative activity against human GDM-1 assessed as reduction in cell viability incubated for 48 hrs by CellTiter-Glo cell vaibility assay; assay type: functional, cell-based; conditions: GDM-1, 48 h; method in brief: as §1
ML-2 = test: Antiproliferative activity against human ML-2 assessed as reduction in cell viability incubated for 48 hrs by CellTiter-Glo cell vaibility assay; assay type: functional, cell-based; conditions: ML-2, 48 h; method in brief: as §1
[6] = Antiproliferative activity against human OCI-M2 assessed as reduction in cell viability incubated for 48 hrs by CellTiter-Glo cell vaibility assay; assay type: functional, cell-based; conditions: OCI-M2, 48 h; method in brief: as §1
[7] = Inhibition of granulocyte colony formation in human bone marrow cells at 0.1 to 20 uM incubated for 14 to 16 days in presence of docetaxel by light microscopic analysis; assay type: toxicity, cell-based; conditions: bone marrow cell, dose lower 0.1 µM, time lower 14 day, dose upper 20 µM, time upper 16 day
Method in brief: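 Human bone marrow granulocyte colony-forming assay in semisolid medium, increasing inhibitor concentrations ± 5 nM docetaxel; colonies counted by light microscopy after 14 days; triplicate means with SD; combinations compared with docetaxel alone by Student's t test.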

SKM-1 = test: Antiproliferative activity against human SKM-1 assessed as reduction in cell viability incubated for 48 hrs by CellTiter-Glo cell vaibility assay; assay type: functional, cell-based; conditions: SKM-1, 48 h; method in brief: as §1
NOMO-1 = test: Antiproliferative activity against human NOMO-1 assessed as reduction in cell viability incubated for 48 hrs by CellTiter-Glo cell vaibility assay; assay type: functional, cell-based; conditions: NOMO-1, 48 h; method in brief: as §1
[8] = Antiproliferative activity against human ME-1 assessed as reduction in cell viability incubated for 48 hrs by CellTiter-Glo cell vaibility assay; assay type: functional, cell-based; conditions: ME-1, 48 h; method in brief: as §1
[9] = Antiproliferative activity against human MOLM16 assessed as reduction in cell viability incubated for 48 hrs by CellTiter-Glo cell vaibility assay; assay type: functional, cell-based, MOLM-16; conditions: MOLM16, 48 h; method in brief: as §1
NCI-H345 = test: Antiproliferative activity against human NCI-H345 assessed as reduction in cell viability incubated for 48 hrs by CellTiter-Glo cell vaibility assay; assay type: functional, cell-based; conditions: NCI-H345, 48 h; method in brief: as §1
OCI-AML2 = test: Antiproliferative activity against human OCI-AML2 assessed as reduction in cell viability incubated for 48 hrs by CellTiter-Glo cell vaibility assay; assay type: functional, cell-based; conditions: OCI-AML2, 48 h; method in brief: as §1
[10] = Antiproliferative activity against human OCI-M1 assessed as reduction in cell viability incubated for 48 hrs by CellTiter-Glo cell vaibility assay; assay type: functional, cell-based; conditions: OCI-M1, 48 h; method in brief: as §1
[11] = Antiproliferative activity against human PL-21 assessed as reduction in cell viability incubated for 48 hrs by CellTiter-Glo cell vaibility assay; assay type: functional, cell-based; conditions: PL-21, 48 h; method in brief: as §1
NCI-H69 = test: Antiproliferative activity against human NCI-H69 assessed as reduction in cell viability incubated for 48 hrs by CellTiter-Glo cell vaibility assay; assay type: functional, cell-based; conditions: NCI-H69, 48 h; method in brief: as §1

CC1(C)CCC(CN2CCN(c3ccc(C(=O)NS(=O)(=O)c4ccc(NCC5CCOCC5)c([N+](=O)[O-])c4)c(Oc4cnc5[nH]ccc5c4)c3)CC2)=C(c2ccc(Cl)cc2)C1 [VENETOCLAX]
EC50 (OCI-AML-5): 0.11 µM
EC50 (MV4-11): 0.1 µM
EC50 (KG-1): 1.2 µM
EC50 (EOL1): 0.1 µM
Ki [1]: > 0.444 µM
EC50 [2]: 3.06 µM
EC50 (HEL): 3.37 µM
EC50 (SIG-M5): 0.1 µM
EC50 (OCI-AML-3): > 5 µM
EC50 (NCI-H889): 0.015 µM
EC50 (MOLM-13): 0.1 µM
EC50 (MOLT-4): > 5 µM
EC50 (NCI-H1836): 5 µM
EC50 (NCI-H1417): 4.1 µM
EC50 [3]: 3.9 µM
EC50 (SET-2): 3.33 µM
EC50 (NCI-H1048): 2.7 µM
EC50 (DMS-79): 4.62 µM
EC50 (HL-60): 0.1 µM
EC50 (THP-1): 0.82 µM
EC50 (NCI-H211): 0.33 µM
EC50 [4]: 1.7 µM
Activity [5]: Toxic
EC50 (NCI-H187): 0.85 µM
EC50 (Kasumi 1): 1 µM
EC50 (NCI-H446): 2.4 µM
EC50 (GDM-1): 0.1 µM
EC50 (ML-2): 0.1 µM
EC50 [6]: 4.05 µM
Activity [7]: Toxic
EC50 (SKM-1): 2.53 µM
EC50 (NOMO-1): > 5 µM
EC50 [8]: > 5 µM
EC50 [9]: 0.04 µM
EC50 (NCI-H345): 1.2 µM
EC50 (OCI-AML2): 0.1 µM
EC50 [10]: > 5 µM
EC50 [11]: 1.81 µM
EC50 (NCI-H69): 3.86 µM
